# In BindingDB's records for doi:10.1016/j.ejmech.2019.111920 (Jagiellonian University Medical College, 2020):
# Target: T1, Sodium- and chloride-dependent GABA transporter 2 (Mus musculus, UniProt P31649)
# T1 sequence (P31649 whole entry): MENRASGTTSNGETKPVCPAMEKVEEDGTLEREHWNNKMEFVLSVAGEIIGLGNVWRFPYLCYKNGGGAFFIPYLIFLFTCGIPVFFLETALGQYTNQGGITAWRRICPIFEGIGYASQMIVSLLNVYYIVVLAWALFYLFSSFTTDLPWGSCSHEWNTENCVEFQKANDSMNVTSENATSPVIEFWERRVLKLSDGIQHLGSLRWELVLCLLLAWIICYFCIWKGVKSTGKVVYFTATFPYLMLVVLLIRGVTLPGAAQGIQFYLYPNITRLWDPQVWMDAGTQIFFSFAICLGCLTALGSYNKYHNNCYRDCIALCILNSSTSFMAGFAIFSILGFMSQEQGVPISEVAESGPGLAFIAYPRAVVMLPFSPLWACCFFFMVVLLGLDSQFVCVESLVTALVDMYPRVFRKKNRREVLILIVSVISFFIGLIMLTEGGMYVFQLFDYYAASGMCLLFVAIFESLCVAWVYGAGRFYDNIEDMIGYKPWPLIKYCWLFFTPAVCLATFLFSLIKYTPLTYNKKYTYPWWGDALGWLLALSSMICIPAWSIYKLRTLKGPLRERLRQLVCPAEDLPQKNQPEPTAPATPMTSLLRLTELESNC
# Test: Inhibition of mouse GAT2 expressed in HEK293 cell line assessed as inhibition of [3H]GABA uptake measured after 35 mins by liquid scintillation method
# Procedure, shortened: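 [3H]GABA uptake assay at each mGAT subtype, with screening at 100 µM inhibitor. […] Otherwise, the remaining uptake at 100 µM is reported as a percentage. Values without SEM come from a single triplicate experiment.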
row,IC50,SMILES
1,631 µM,O=C(O)C1=CCCN(CCON=C(c2ccccc2)c2ccccc2)C1
2,229 µM,NCC(O)C(=O)O (stereo unspecified)
3,20.4 µM,Cc1ccsc1C(=CCCN(C)C(CCO)C(=O)NCc1ccccc1)c1sccc1C (stereo unspecified)
4,10.5 µM,Cc1ccsc1C(=CCCN(C)C(CCO)C(=O)NCc1ccccc1Cl)c1sccc1C (stereo unspecified)
5,5.62 µM,Cc1ccsc1C(=CCCN(C)C(CCO)C(=O)NCc1ccc(F)cc1)c1sccc1C (stereo unspecified)
6,9.77 µM,Cc1ccc(CNC(=O)C(CCO)N(C)CCC=C(c2sccc2C)c2sccc2C)cc1 (stereo unspecified)
7,10 µM,Cc1ccsc1C(=CCCN(C)C(CCO)C(=O)NCc1ccc(F)cc1F)c1sccc1C (stereo unspecified)
8,8.91 µM,Cc1ccsc1C(=CCCN(C)C(CC(C)O)C(=O)NCc1ccccc1)c1sccc1C (stereo unspecified)
9,10.4 µM,Cc1ccsc1C(=CCCN(C)C(CC(C)O)C(=O)NCc1ccccc1Cl)c1sccc1C (stereo unspecified)
10,10.5 µM,Cc1ccsc1C(=CCCN(C)C(CC(C)O)C(=O)NCc1ccc(Cl)cc1)c1sccc1C (stereo unspecified)
11,26.3 µM,Cc1ccsc1C(=CCCN(C)C(CC(C)O)C(=O)NCc1ccc(F)cc1)c1sccc1C (stereo unspecified)
12,17 µM,Cc1ccc(CNC(=O)C(CC(C)O)N(C)CCC=C(c2sccc2C)c2sccc2C)cc1 (stereo unspecified)
13,5.5 µM,Cc1ccsc1C(=CCCN(C)C(CCN)C(=O)NCc1ccccc1)c1sccc1C (stereo unspecified)
14,7.76 µM,Cc1ccc(CNC(=O)C(CCN)N(C)CCC=C(c2sccc2C)c2sccc2C)cc1 (stereo unspecified)
15,4.47 µM,CC(=O)NCCC(C(=O)NCc1ccccc1Cl)N(C)CCC=C(c1sccc1C)c1sccc1C (stereo unspecified)
16,49 µM,O=C(O)C1=CCCN(CCO/N=C/c2ccccc2-c2ccc(Cl)cc2Cl)C1
17,30.9 µM,Cc1ccsc1C(=CCCN(C)C(CO)C(=O)NCc1ccccc1)c1sccc1C (stereo unspecified)
18,15.8 µM,Cc1ccsc1C(=CCCN(C)C(CO)C(=O)NCc1ccc(Cl)cc1)c1sccc1C (stereo unspecified)
19,22.4 µM,Cc1ccsc1C(=CCCN(C)C(CO)C(=O)NCc1ccc(F)cc1)c1sccc1C (stereo unspecified)
20,24 µM,Cc1ccc(CNC(=O)C(CO)N(C)CCC=C(c2sccc2C)c2sccc2C)cc1 (stereo unspecified)
21,25.7 µM,Cc1ccsc1C(=CCCN(C)C1CCc2onc(O)c2C1)c1sccc1C (stereo unspecified)
